Data from ChEMBL document CHEMBL1154981, “Chemical constituents from the leaves and stems of Schisandra rubriflora” (J Nat Prod, 2010).
Values after ≈ are worked out from the molar mass of the structure shown.

Tests used:
K562 = assay: Cytotoxicity against human K562 cells after 48 hrs by SRB assay; type: functional, cell-based; settings: K562, 48 h
HepG2 = assay: Cytotoxicity against human HepG2 cells after 48 hrs by SRB assay; type: functional, cell-based; settings: HepG2, 48 h
[1] = tested on: Human immunodeficiency virus 1; assay: Antiviral activity against HIV1-infected human C8166 cells; type: functional, organism-based; settings: Human immunodeficiency virus 1, C8166
Outline: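 Protection of C8166 cells from HIV-1 cytopathic effects, read as EC50. Run alongside the cytotoxicity measurement, with AZT as positive control.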

[2] = Selectivity index, ratio of antiviral activity against HIV1-infected human C8166 cells over cytotoxicity against human C8166 cells; type: toxicity, cell-based; settings: uninfected and HIV-1-infected, read-out: Selectivity Index
[3] = Cytotoxicity against human C8166 cells by MTT assay; type: cell-based
Outline: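 Uninfected C8166 cells scored for viability by MTT, giving CC50. Run in parallel with the HIV-1 cytopathic-effect assay, with AZT as reference.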

Row | EC50 [1] | Structure (SMILES) | IC50 (K562) | IC50 (HepG2) | selectivity ratio [2] | CC50 [3]
1 | 30.1 mg/L (≈ 52.2 µM) | C[C@@H]1C(=O)O[C@H]2[C@@H]1O[C@]13O[C@@]4(CC[C@]5(C)C(=O)[C@](C)(O)[C@@]2(O)[C@H]15)C[C@]12OC(=O)C[C@H]1OC(C)(C)[C@@H]2[C@@H](O)C[C@H]4C3=O [SCHIRUBRIDILACTONE A] | > 5 mg/L | > 5 mg/L | 5.1 | 
2 | 66.8 mg/L (≈ 116 µM) | CC1(C)O[C@@H]2CC(=O)O[C@@]23C[C@]24CC[C@]5(C)C(=O)[C@](C)(O)[C@]6(O)[C@H]7OC(=O)[C@](C)(O)[C@H]7O[C@@](O2)(C(=O)C4=CC[C@@H]13)[C@@H]65 [SCHIRUBRIDILACTONE E] | > 5 mg/L | > 5 mg/L | 3.1 | 
3 | 80.8 mg/L (≈ 149 µM) | C[C@@H]1C(=O)O[C@H]2[C@@H]1O[C@]13O[C@@]4(CC[C@]5(C)C(=O)[C@@H](C)[C@H]2[C@H]15)C[C@]12OC(=O)C[C@H]1OC(C)(C)[C@@H]2C[C@@H]1O[C@@]14C3=O [SCHIRUBRIDILACTONE D] | > 5 mg/L | > 5 mg/L | 2.2 | 

Further lines, the compound ahead of its results:

Row | Structure (SMILES) | EC50 [1] | IC50 (K562) | IC50 (HepG2) | selectivity ratio [2] | CC50 [3]
4 | C/C(=C/[C@H]1O[C@]23O[C@@]4(CC[C@]5(C)C(=O)[C@](C)(O)[C@H]1[C@H]25)C[C@]12OC(=O)C[C@H]1OC(C)(C)[C@@H]2CC=C4C3=O)C(=O)O [SCHIRUBRIDILACTONE B] | 15.2 mg/L (≈ 28 µM) | > 5 mg/L | > 5 mg/L | 9 | 
5 | CC1=C[C@H]([C@H]2O[C@]34C(=CC[C@@H]3[C@@H]2C)[C@@H]2[C@H](O)C[C@H]3C(C)(C)O[C@@H]5CC(=O)O[C@@]53C[C@@]2(O)C[C@@H]4O)OC1=O [SCHIRUBRIDILACTONE F] | 50.1 mg/L (≈ 97 µM) | > 5 mg/L | > 5 mg/L | 3.5 | 
6 | C[C@@H]1C(=O)[C@@]2(C)CC[C@]34C[C@]56OC(=O)C[C@H]5O[C@@](C)(CO)[C@@H]6CC[C@@]3(O)C(=O)[C@@]3(O[C@]5(C[C@H](C)C(=O)O5)[C@@H]1[C@H]32)O4 [SCHIRUBRIDILACTONE C] | 14.3 mg/L (≈ 25.5 µM) |  |  | 8.7 | 
7 | Cc1cn([C@H]2C[C@H](N=[N+]=[N-])[C@@H](CO)O2)c(=O)[nH]c1=O [ZIDOVUDINE] |  |  |  |  | > 200 mg/L
